Active and inactive are the calls of the source. The rule behind the calls is not given here.
Legend:
[1] = test system: HepG2; assay: Cytotoxicity against human HepG2 cells after 4 days by MTT assay; assay type: functional, cell-based; settings: HepG2, 96 h
Method in brief: (§1)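 MTT read-out of viability in human HepG2, HuCCA-1 and A549 cancer cell lines, with doxorubicin as reference drug; IC50 values determined.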

[2] = Cytotoxicity against HuCCa1 cells after 4 days by MTT assay; assay type: functional, cell-based; settings: Homo sapiens, HuCC-A1, 96 h; method in brief: as §1
[3] = test system: MOLT-3; assay: Cytotoxicity against human MOLT3 cells by XTT assay; assay type: functional, cell-based
Method in brief: (§2)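 XTT read-out of viability in human MOLT-3 and HL-60 cell lines, with doxorubicin as reference drug; IC50 values determined.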

[4] = Inhibition of Saccharomyces cerevisiae alpha-glucosidase assessed as p-nitrophenol release by colorimetry
Method in brief: (§3)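 Colorimetric assay with p-nitrophenyl α-D-glucoside substrate at 1.0 mM final. Enzyme at 0.1 U/mL final for S. cerevisiae α-glucosidase and 0.3 U/mL final for B. stearothermophilus α-glucosidase. Run in triplicate (n = 3), with 1-deoxynojirimycin as standard; IC50 determined.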

[5] = Inhibition of Bacillus stearothermophilus alpha-glucosidase assessed as p-nitrophenol release by colorimetry; parameters: species or system Geobacillus stearothermophilus; method in brief: as §3
[6] = target: T1, Aromatase (Homo sapiens, UniProt P11511); assay: Inhibition of aromatase
T1 sequence (P11511 whole entry): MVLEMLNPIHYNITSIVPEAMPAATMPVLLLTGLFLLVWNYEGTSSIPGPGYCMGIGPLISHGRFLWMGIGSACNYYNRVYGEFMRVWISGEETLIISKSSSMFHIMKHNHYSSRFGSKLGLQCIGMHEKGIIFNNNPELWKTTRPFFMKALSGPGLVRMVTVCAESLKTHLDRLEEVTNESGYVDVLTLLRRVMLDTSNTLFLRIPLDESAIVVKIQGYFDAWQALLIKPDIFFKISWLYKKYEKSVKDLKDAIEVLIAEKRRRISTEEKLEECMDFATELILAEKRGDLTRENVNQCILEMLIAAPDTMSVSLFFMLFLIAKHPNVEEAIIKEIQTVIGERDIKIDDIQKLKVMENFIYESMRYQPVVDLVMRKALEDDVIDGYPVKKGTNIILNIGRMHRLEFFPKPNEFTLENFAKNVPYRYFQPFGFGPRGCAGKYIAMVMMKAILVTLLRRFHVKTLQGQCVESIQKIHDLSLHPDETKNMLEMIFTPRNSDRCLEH

[7] = test system: A549; assay: Cytotoxicity against human A549 cells after 4 days by MTT assay; assay type: functional, cell-based; settings: A549, 96 h; method in brief: as §1
[8] = test system: HL-60; assay: Cytotoxicity against human HL60 cells by XTT assay; assay type: functional, cell-based; method in brief: as §2
[9] = test system: HuCC-A1; assay: Cytotoxicity against HuCCa1 cells at 240 uM after 4 days by MTT assay; assay type: functional, cell-based; settings: Homo sapiens
[10] = test system: A549; assay: Cytotoxicity against human A549 cells at 240 uM after 4 days by MTT assay; assay type: functional, cell-based

COc1cccc2c1C(=O)c1c(O)c3c(c(O)c1C2=O)C[C@@](O)(C(=O)CO)C[C@@H]3O[C@H]1C[C@H](N)[C@H](O)[C@H](C)O1 [DOXORUBICIN]
IC50 [1]: 0.37 µM | IC50 [2]: 0.64 µM | IC50 [3]: 0.04 µM

O=C(OC[C@@H](O)[C@@H](O)COC(=O)/C(Cc1ccc(O)cc1)=N\O)/C(Cc1ccc(O)cc1)=N\O [ASPERGILLUSOL A]
IC50 [4]: 465 µM | IC50 [5]: 1060 µM | IC50 [6]: > 100 µM | IC50 [1]: > 105 µM | IC50 [2]: 50 µM | IC50 [7]: 74 µM | IC50 [3]: 19 µM

O=C(OC[C@@H](OC(=O)c1ccccc1)[C@@H](COC(=O)c1ccccc1)OC(=O)c1ccccc1)c1ccccc1
IC50 [1]: 29 µM | IC50 [8]: 44 µM | Activity [9]: inactive | Activity [10]: inactive

OC[C@H]1NC[C@H](O)[C@@H](O)[C@@H]1O [DUVOGLUSTAT]
IC50 [4]: 222 µM | IC50 [5]: 0.45 µM

Source: ChEMBL document CHEMBL1154351, “Aspergillusol A, an alpha-glucosidase inhibitor from the marine-derived fungus Aspergillus aculeatus” (J Nat Prod, 2009)
